Measured values published in ChEMBL document CHEMBL4007401, “Lynamicin D an antimicrobial natural product affects splicing by inducing the expression of SR protein kinase 1” (2017).
Active and inactive are the calls of the source. No cut-off for these calls is given here.

Assays:
HeLa [1] = experiment: Cytotoxicity against human HeLa cells assessed as cell viability at 30 uM after 48 hrs by MTT assay relative to control; format: functional; details: read-out: Activity
How it was run: (§1)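 Cells seeded at 10^4 per well, exposed 24 h later to lynamicin D (0-20 µM in methods; 30 µM stated in results) for 48 h. Then 4 h with 0.5 mg/ml MTT, crystals dissolved in 10% SDS in 0.01 N HCl, A570 read. Blanked against DMSO; medium-only cells = 100% viability. Means ±SE, three independent experiments.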

A549 [2] = experiment: Cytotoxicity against human A549 cells assessed as cell viability at 30 uM after 48 hrs by MTT assay relative to control; format: functional; details: A549, 48 h, read-out: Activity; how it was run: as §1
T98G = experiment: Cytotoxicity against human T98G cells assessed as cell viability at 30 uM after 48 hrs by MTT assay relative to control; format: functional; details: read-out: Activity; how it was run: as §1
HeLa [3] = experiment: Modulation of constitutive splicing of rat insulin exons 1 to 3 pre-mRNA expressed in human HeLa cells assessed as retention of introns up to 20 uM after 24 hrs by ethidium bromide staining based agarose gel electrophoresis method; format: cell-based
How it was run: (§2)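 HeLa (2 x 10exp4) transfected with 0.5 µg pSMN2 (exons 6-8) or pSRp20 (exons 3-5), or 1 µg pSVIRB (rat insulin exons 1-3). After 4 h, medium replaced with lynamicin D (0-20 µM; results cite 10, 20, 30 µM) or DMSO. RNA at 24 h, 1 µg RT, 30 PCR cycles, annealing 60 °C (SRp20 55 °C). Agarose gels; upper/lower band ratio. Means ±SE, n=3.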

HeLa [4] = experiment: Modulation of alternative splicing of SMN2 exons 6 to 8 pre-mRNA (unknown origin) expressed in human HeLa cells assessed as inclusion of exon-7 up to 20 uM after 24 hrs by ethidium bromide staining based agarose gel electrophoresis method; format: cell-based; how it was run: as §2
HeLa [5] = experiment: Modulation of alternative splicing of SRp20 exons […] pre-mRNA (unknown origin) expressed in human HeLa cells assessed as inclusion of exon-4 up to 20 uM after 24 hrs by ethidium bromide staining based agarose gel electrophoresis method; format: cell-based; how it was run: as §2
Rattus norvegicus = species on record: Rattus norvegicus; experiment: Modulation of constitutive splicing of rat insulin exons 1 to 3 pre-mRNA expressed in human T98G cells assessed as retention of introns up to 20 uM after 24 hrs by ethidium bromide staining based agarose gel electrophoresis method; format: cell-based
[6] = Modulation of alternative splicing of SRp20 exons […] pre-mRNA (unknown origin) expressed in human T98G cells assessed as inclusion of exon-4 up to 20 uM after 24 hrs by ethidium bromide staining based agarose gel electrophoresis method; format: cell-based
A549 [7] = experiment: Modulation of constitutive splicing of rat insulin exons 1 to 3 pre-mRNA expressed in human A549 cells assessed as retention of introns up to 20 uM after 24 hrs by ethidium bromide staining based agarose gel electrophoresis method; format: cell-based
[8] = target: SRSF protein kinase 1 (Homo sapiens) (UniProt Q96SB4); experiment: Inhibition of GST-tagged SRPK1 (unknown origin) at 5 to 30 uM using GST-LBRNt (62 to 92 residues) as substrate by SDS-PAGE based autoradiography
How it was run: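 Radioactive kinase reaction, 25 µL: 12 mM Hepes pH 7.5, 10 mM MgCl2, 25 µM ATP, 0.5 µg recombinant GST-SRPK1, 1 µg GST-LBRNt(62-92) (LBR N-terminal RS-containing fragment) as substrate. Lynamicin D 0-30 µM or SRPIN340 5 µM. Products run on 12% SDS-PAGE, Coomassie-stained and autoradiographed; incorporation measured by excising bands and scintillation counting.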

HeLa [9] = experiment: Modulation of SRPK1 pre-mRNA splicing in human HeLa cells assessed as effect on intracellular localization of SRPK1 at 30 uM after 24 hrs by DAPI staining based immunofluorescence microscopic method; format: cell-based
HeLa [10] = experiment: Modulation of SRPK1 pre-mRNA splicing in human HeLa cells assessed as increase in SRPK1 pre-mRNA level at 10 to 30 uM after 24 hrs by RT-PCR method relative to control; format: cell-based
How it was run: (§3)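 Total RNA from cells treated 24 h or control taken with TRIZOL. 1 µg reverse transcribed with random hexamers. SRPK1 amplified 27 cycles (95 °C 40 s, 66 °C 40 s, 72 °C 60 s); actin reference annealed at 60 °C. Products on 1% agarose, ethidium bromide. SRPK1/actin ratio by densitometry.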

HeLa [11] = experiment: Modulation of SRPK1 pre-mRNA splicing in human HeLa cells assessed as increase in SRPK1 protein level at 10 to 30 uM after 24 hrs by Western blot method relative to control; format: cell-based
How it was run: (§4)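 Lysis in 1% Triton X-100, 20 mM Hepes-KOH pH 7.5, 150 mM NaCl, 1 mM PMSF, 30 min on ice, needle-sheared, spun 13,000 g 15 min. Equal protein on 10% SDS-PAGE. Endogenous SRPK1 probed with mouse monoclonal anti-SRPK1, GAPDH as loading control, AP secondary with BCIP/NBT; SRPK1/GAPDH by densitometry.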

Homo sapiens [12] = species on record: Homo sapiens; experiment: Modulation of SRPK1 pre-mRNA splicing in human T98G cells assessed as increase in SRPK1 pre-mRNA level at 10 to 30 uM after 24 hrs by RT-PCR method relative to control; format: cell-based; how it was run: as §3
Homo sapiens [13] = species on record: Homo sapiens; experiment: Modulation of SRPK1 pre-mRNA splicing in human T98G cells assessed as increase in SRPK1 protein level at 10 to 30 uM after 24 hrs by Western blot method relative to control; format: cell-based; how it was run: as §4
A549 [14] = experiment: Modulation of SRPK1 pre-mRNA splicing in human A549 cells assessed as increase in SRPK1 pre-mRNA level at 10 to 30 uM after 24 hrs by RT-PCR method relative to control; format: cell-based; how it was run: as §3
A549 [15] = experiment: Modulation of SRPK1 pre-mRNA splicing in human A549 cells assessed as increase in SRPK1 protein level at 10 to 30 uM after 24 hrs by Western blot method relative to control; format: cell-based; how it was run: as §4
HeLa [16] = experiment: Modulation of constitutive splicing of rat insulin exons 1 to 3 pre-mRNA expressed in human HeLa cells assessed as retention of introns up to 20 uM after 24 hrs by ethidium bromide staining based agarose gel electrophoresis method
HeLa (Homo sapiens) = experiment: Modulation of alternative splicing of SRp20 exons […] pre-mRNA (unknown origin) expressed in human HeLa cells assessed as inclusion of exon-4 up to 20 uM after 24 hrs by ethidium bromide staining based agarose gel electrophoresis method

SRSF protein kinase 1 (Homo sapiens), sequence (Q96SB4 whole entry, the tested form may be a part): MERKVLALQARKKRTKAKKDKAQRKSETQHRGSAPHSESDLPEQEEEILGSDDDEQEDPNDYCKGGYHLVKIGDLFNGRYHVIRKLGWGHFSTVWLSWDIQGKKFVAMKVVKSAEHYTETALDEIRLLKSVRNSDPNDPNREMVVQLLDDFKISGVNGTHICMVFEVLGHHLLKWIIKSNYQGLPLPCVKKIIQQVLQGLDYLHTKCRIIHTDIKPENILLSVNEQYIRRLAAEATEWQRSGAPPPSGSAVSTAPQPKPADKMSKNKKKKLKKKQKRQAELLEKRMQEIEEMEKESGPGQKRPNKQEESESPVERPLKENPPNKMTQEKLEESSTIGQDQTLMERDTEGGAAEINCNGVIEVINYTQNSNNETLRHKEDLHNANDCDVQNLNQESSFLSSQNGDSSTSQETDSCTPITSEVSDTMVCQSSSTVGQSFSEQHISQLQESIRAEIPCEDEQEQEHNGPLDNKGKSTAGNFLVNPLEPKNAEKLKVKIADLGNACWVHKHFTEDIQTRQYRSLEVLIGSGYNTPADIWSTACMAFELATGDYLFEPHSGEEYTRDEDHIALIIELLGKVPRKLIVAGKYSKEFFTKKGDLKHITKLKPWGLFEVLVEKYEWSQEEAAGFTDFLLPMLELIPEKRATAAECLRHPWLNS

Question: Which results are given for `COC(=O)c1[nH]c(C(=O)OC)c(-c2c[nH]c3ccc(Cl)cc23)c1-c1c[nH]c2ccc(Cl)cc12` [LYNAMICIN D]?
Answer: viability at 30 µM (HeLa [1]): 82%; viability at 30 µM (A549 [2]): 88%; viability at 30 µM (T98G): 91%; Activity (HeLa [3]): Active; Activity (HeLa [4]): Active; Activity (HeLa [5]): Active; Activity (Rattus norvegicus): Active; Activity [6]: Active; Activity (A549 [7]): Active; inhibition [8]: inactive; Activity (HeLa [9]): inactive; fold change (FC) (HeLa [10]): 3; fold change (FC) (HeLa [11]): 1.9; Activity (Homo sapiens [12]): Active; Activity (Homo sapiens [13]): Active; Activity (A549 [14]): Active; Activity (A549 [15]): Active; Activity (HeLa [16]): Active; Activity (HeLa (Homo sapiens)): Active
